Assay outcomes as filed in PubChem BioAssay.
Only some compounds are listed: those with a hit (about 3.8% of all), similar ones and a draw of the others.
KCNQ1 pot: potentiators or activators of human KCNQ1 potassium channel; P51787; CHO-K1 KCNQ1, thallium flux FluxOR fluorescence; active compounds read high; B-score at 10 µM; hit rate 0.35% among 310,000;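 active = fluorescence ratio B-score, a plate-corrected score, at least three library SD, with initial intensity B-score within 5 SD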
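Assay system: CHO-K1 cells stably expressing KCNQ1; Medium: assay buffer with matched DMSO; Also added: K+/Tl+ depolarizing stimulus; Dosing: single dose; Timing: dye 90 min, compound 20 min, room temperature; Measured by: kinetic FluxOR thallium fluorescence, 10-s 1-Hz baseline, 110-s post-stimulus read; Read-out: peak-minus-minimum fluorescence over initial fluorescence, negative-control normalized, B-scored.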
KCNK9 block: blocks the human KCNK9 two-pore domain potassium channel; Q9NPC2; HEK293 KCNK9, FluxOR thallium flux fluorescence; active compounds read low; B-score at 10 µM; hit rate 1.2% among 310,000; AID 488922;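 active = ratio B-score over 3 SD below the library mean, with starting fluorescence within 5 SD of its mean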;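 also: negative B-score means less thallium flux so channel inhibition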
hERG protect: hERG (human) protection from proarrhythmic block; Q12809; CHO-hERG, FluxOR thallium flux, dofetilide IC70 present; activation (rescue from dofetilide block), less the hit threshold, % at 10 µM; hit rate 0.51% among 310,000; AID 1511;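 active = activation above the mean of controls blocked by dofetilide plus 5 SD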;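 also: thallium influx through hERG after potassium depolarization seen as dye fluorescence rise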
KCNQ1 block: human KCNQ1 channel inhibition; CHO-K1 KCNQ1, FluxOR thallium flux fluorescence; active compounds read high; B-score at 10 µM; hit rate 1.3% among 310,000; AID 2642;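 active = compounds whose thallium flux B-score, printed positive for inhibition, exceeds three library SD while starting fluorescence stays within three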;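 also: channel opened by potassium depolarization with thallium stimulus after 20 min compound exposure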
Kir21 block: blocks the mouse Kir2.1 inward-rectifier potassium channel; B-score at 10 µM; hit rate 0.85% among 310,000; HEK293-Kir2.1, FluxOR thallium flux fluorescence; active compounds read low; P35561;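 active = fluorescence ratio B-score at or below minus 3 SD of library scores, with starting-brightness B-score within 2 SD, cut at about -4.2 in these data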;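 also: channel flux triggered by added potassium and thallium sulfate stimulus; B-score of peak minus minimum fluorescence over baseline after thallium stimulus; more negative B-score means stronger Kir2.1 block with less thallium influx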
KCNK3 block: human KCNK3 channel inhibition, primary screen; AID 602410; B-score at 10 µM; CHO-KCNK3 thallium flux, FluxOR fluorescence; active compounds read low; hit rate 0.84% among 340,000; O14649;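 active = B-score under library mean minus 4 SD, starting fluorescence ratio at most library mean plus 5 SD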;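 also: more negative B-score means stronger inhibition of thallium flux through KCNK3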
KCNQ1 block val: human KCNQ1 channel inhibition, validation assay | hit rate 93% among 1,600 | shares compounds with KCNQ1 block | inhibition, % at 10 µM | KCNQ1 cell line, FluxOR thallium flux fluorescence;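 active = primary screen active, with duplicate mean exceeding buffer control mean plus 3 SD of buffer wells, cut at about 28% in these data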
CHO Tl flux: counter-screen for KCNQ1 inhibitors: effect in parental CHO cells | fluorescence ratio (Tl flux) at 10 µM | hit rate 21% among 1,600 | shares compounds with KCNQ1 block | AID 588366 | parental CHO-K1, FluxOR thallium flux fluorescence ratio; active compounds read low; zero means no signal rise above baseline;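 active = mean of duplicate thallium-flux fluorescence ratios in parental host cells more than 5 SD below the buffer control mean, cut at about 0.38 in these data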;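 also: ratio is peak minus minimum fluorescence divided by baseline fluorescence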
KCNQ1 APC inh: confirmation of human KCNQ1 potassium channel inhibitors by electrophysiology | AID 624120 | calls only at 10 µM | hit rate 20% among 490 | KCNQ1-CHO cells, automated patch clamp current | shares compounds with KCNQ1 block;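 active = KCNQ1 current drop exceeding 3 SD of negative control wells, seen in both duplicate runs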;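 also: steady state current during a 2 s step from -80 to +40 mV; negative values mean current inhibition and positive values mean potentiation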
KCNQ2 spec: KCNQ1 inhibitor that also blocks rat KCNQ2 channel; shares compounds with KCNQ1 block; KCNQ2 cells, FluxOR thallium flux fluorescence; inhibition, % at 10 µM; hit rate 71% among 1,600; AID 651746;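 active = mean percent inhibition of the KCNQ2 thallium signal more than 5 SD above the buffer-only control wells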;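 also: KCNQ2 expressed in CHO cells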
Target sequence (O88943 whole entry, looked up): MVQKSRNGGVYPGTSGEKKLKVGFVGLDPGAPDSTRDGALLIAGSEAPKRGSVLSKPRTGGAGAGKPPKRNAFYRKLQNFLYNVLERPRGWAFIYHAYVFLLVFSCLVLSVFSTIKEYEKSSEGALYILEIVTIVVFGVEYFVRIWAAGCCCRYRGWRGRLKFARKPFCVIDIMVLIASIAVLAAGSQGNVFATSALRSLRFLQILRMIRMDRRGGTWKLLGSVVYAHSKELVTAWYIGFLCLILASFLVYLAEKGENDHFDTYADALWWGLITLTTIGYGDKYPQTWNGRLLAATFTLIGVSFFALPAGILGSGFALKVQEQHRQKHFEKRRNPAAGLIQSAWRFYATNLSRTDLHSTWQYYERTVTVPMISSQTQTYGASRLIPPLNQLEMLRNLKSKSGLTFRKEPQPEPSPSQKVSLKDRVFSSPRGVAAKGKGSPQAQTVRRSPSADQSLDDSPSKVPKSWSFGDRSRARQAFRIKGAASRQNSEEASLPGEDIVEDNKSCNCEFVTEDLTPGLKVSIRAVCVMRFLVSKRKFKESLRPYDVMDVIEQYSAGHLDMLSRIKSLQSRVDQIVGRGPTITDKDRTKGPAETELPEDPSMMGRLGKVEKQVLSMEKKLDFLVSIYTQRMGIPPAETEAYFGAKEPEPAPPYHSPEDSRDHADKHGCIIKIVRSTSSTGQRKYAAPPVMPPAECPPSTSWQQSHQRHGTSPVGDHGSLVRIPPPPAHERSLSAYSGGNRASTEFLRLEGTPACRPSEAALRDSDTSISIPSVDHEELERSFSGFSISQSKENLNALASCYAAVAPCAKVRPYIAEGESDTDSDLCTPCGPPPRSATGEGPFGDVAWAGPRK
KCNQ1 KCNE1 spec: KCNQ1 inhibitor that also blocks human KCNQ1/KCNE1 channel; shares compounds with KCNQ1 block; KCNQ1/KCNE1 cells, FluxOR thallium flux fluorescence; inhibition, % at 10 µM; hit rate 77% among 1,600; AID 652147;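 active = mean percent inhibition of duplicate wells above the buffer-only control mean plus 3 SD of those controls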
Large screens that a line does not name were inactive (follow-up assays come after a bar, where shown).

CCC(C(=O)O)n1cnc2scc(-c3ccc(C)c(C)c3)c2c1=O (centres undefined)	none
Cc1ccc(C)c(S(=O)(=O)Nc2ccc(O)c3ccccc23)c1	none
COCC1CCCN(Cc2cn(-c3ccccc3)nc2-c2ccc3c(c2)OCO3)C1 (centres undefined)	none
O=C(Nc1ccc(F)cc1)c1ccccc1NS(=O)(=O)N1CCCC1	KCNQ1 block 7 | KCNQ1 block val 82 | CHO Tl flux inactive | KCNQ2 spec 67% | KCNQ1 KCNE1 spec inactive
Cc1nn2c(NCCN3CCOCC3)c3c(nc2c1-c1ccccc1)CCCC3	KCNQ1 block 7 | KCNQ1 block val 58 | CHO Tl flux inactive | KCNQ2 spec 82% | KCNQ1 KCNE1 spec 73%
c1ccc(CCSc2nccn2-c2ccccc2)cc1	none
CC(NC(=O)CN(C)Cc1cccc(Cl)c1)c1ccccc1 (centres undefined)	none
CCOC(=O)c1sc(NC(=O)CSc2ncn(-c3ccccc3)n2)nc1C	KCNQ1 block 16 | KCNQ1 block val 26 | CHO Tl flux inactive | KCNQ2 spec inactive | KCNQ1 KCNE1 spec inactive
COc1ccc(C(=O)N/C(=C\c2cn(S(=O)(=O)N(C)C)c3ccccc23)C(=O)N2CCOCC2)cc1	none
CC(C)(C)NC(=O)COC(=O)c1ccc(Cl)c(S(N)(=O)=O)c1	none
Cc1cc(Cl)ccc1NC(=S)NCCc1ccc(Cl)cc1	KCNQ1 block 14 | KCNQ1 block val 70 | CHO Tl flux inactive | KCNQ2 spec 79% | KCNQ1 KCNE1 spec 103%
Cc1sc(NC(=O)CSc2ncn(-c3ccccc3)n2)nc1-c1ccccc1	KCNQ1 block 6 | KCNQ1 block val 32 | CHO Tl flux inactive | KCNQ2 spec 77% | KCNQ1 KCNE1 spec inactive
O=S(=O)(c1ccccc1)N1c2cc(Cl)ccc2Oc2nc3ccccc3nc21	KCNQ1 block 8 | KCNQ1 block val 109 | CHO Tl flux 0.36 | KCNQ2 spec 100% | KCNQ1 KCNE1 spec 146%
S=C(NCCc1ccccc1)Nc1ccc(Cl)cc1Cl	KCNQ1 block 7 | KCNQ1 block val 34 | CHO Tl flux inactive | KCNQ2 spec inactive | KCNQ1 KCNE1 spec inactive
COc1ccccc1NC(=O)c1ccccc1NC(=O)c1cccs1	none
CCc1ccc(OCC(=O)Nc2nnc(C3CCCC3)s2)cc1	none
O=C(Nc1ccccc1N1CCCCC1)c1ccccc1F	KCNQ1 block 6 | KCNQ1 block val 102 | CHO Tl flux 0.37 | KCNQ2 spec 76% | KCNQ1 KCNE1 spec 144%
CN1CCN(c2nc(-c3cccs3)nc3ccccc23)CC1	none
S=c1[nH]nc(COc2ccccc2)n1/N=C/c1ccc(Cl)c(Cl)c1	none
O=C(/C=C/c1ccccc1O)c1ccco1	none
CC[C@@H]1CC=C[C@H]2[C@H]1C(=O)N(Cc1ccccc1)[C@H]2c1ccoc1	KCNQ1 block 9 | KCNQ1 block val 78 | CHO Tl flux 0.38 | KCNQ2 spec 104% | KCNQ1 KCNE1 spec 114%
CCOC(=O)C1CCN(c2c(C(=O)c3ccccc3)cnc3ccc(Cl)cc23)CC1	KCNQ1 block 6 | KCNQ1 block val 154 | CHO Tl flux inactive | KCNQ1 APC inh inactive | KCNQ2 spec 134% | KCNQ1 KCNE1 spec 92%
CC(C)CN(C(=O)CN1CCc2ccccc21)c1c(N)n(CC(C)C)c(=O)[nH]c1=O	none
CC(N=c1ccccn1C(=O)Nc1ccc(F)cc1)c1ccco1 (centres undefined)	none
O=C1CSC(=S)N1Cc1cccs1	none (no result: KCNQ1 pot, KCNK9 block, hERG protect, KCNQ1 block, Kir21 block)
CCOC(=O)c1c(NC(=O)CSc2nc3ccccc3o2)sc(C(C)=O)c1C	KCNQ1 block 8 | KCNQ1 block val 130 | CHO Tl flux inactive | KCNQ1 APC inh inactive | KCNQ2 spec 108% | KCNQ1 KCNE1 spec 112%
O=C(CN(c1ccc(Cl)c(Cl)c1)S(=O)(=O)c1ccccc1)N1CCc2ccccc2C1	KCNQ1 block 6 | KCNQ1 block val 56 | CHO Tl flux 0.34 | KCNQ2 spec 119% | KCNQ1 KCNE1 spec 96%
COc1ccc(-n2c(SCC(N)=O)nc3sc4c(c3c2=O)CCC4)cc1	none
O=C(Nc1nc(-c2ccccc2)c(C(=O)c2ccccc2)s1)c1ccc(S(=O)(=O)N2CCCCC2)cc1	KCNQ1 block 8 | KCNQ1 block val 83 | CHO Tl flux inactive | KCNQ2 spec inactive | KCNQ1 KCNE1 spec 112%
COc1ccc(C=NNC(=O)c2cc(C)oc2C)cc1O	none (no result: KCNQ1 pot, KCNK9 block, hERG protect, KCNQ1 block, Kir21 block)
O=C(c1ccc2c(c1)OCO2)N(Cc1ccco1)C1(C(=O)NC2CCCCC2)CCCCC1	KCNQ1 block 6 | KCNQ1 block val 80 | CHO Tl flux 0.36 | KCNQ2 spec 89% | KCNQ1 KCNE1 spec 78%
O=C(Nc1cccc(F)c1)c1ccc(-c2ccccc2Cl)o1	KCNQ1 block 8 | KCNQ1 block val 161 | CHO Tl flux 0.31 | KCNQ2 spec 119% | KCNQ1 KCNE1 spec active
COc1ccccc1OCCCCN1CCC(C)CC1	none
Cc1cccc(NC(=O)CN2CCC(NC(=O)C3CCCCC3)CC2)c1C	none
O=C(c1ccco1)N1CCC(c2nc(-c3ccccc3Cl)no2)CC1	none
COc1ccc(N(CC(O)Cn2c3ccccc3c3ccccc32)S(=O)(=O)c2ccccc2)cc1 (centres undefined)	KCNK9 block -7.5, KCNQ1 block 11 | KCNQ1 block val 107 | CHO Tl flux inactive | KCNQ1 APC inh inactive | KCNQ2 spec inactive | KCNQ1 KCNE1 spec 148%
CCOc1cc(C(=O)Nc2ccc(S(=O)(=O)NC3=NCCCCC3)cc2)cc(Br)c1OC	none
CN(C)CCO[C@@H](c1ccc(Cl)cc1)c1ccccn1	none
c1ccc2c(N3CCCCC3)nc(N3CCCC3)nc2c1	KCNQ1 block 9 | KCNQ1 block val 36 | CHO Tl flux inactive | KCNQ2 spec inactive | KCNQ1 KCNE1 spec inactive
